Screening data deposited in PubChem by several laboratories.
SKN-1 block: C. elegans SKN-1 inhibition | AID 624304 | C. elegans VP596 Pgst-4::GFP/RFP ratio, acrylamide-induced, 24 h | hit rate 0.49% among 360,000 | inhibition, % at 21.8 µM;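 active means interference check ratio from 0.5 to 1.5 plus GFP to RFP signal ratio inhibition reaching or exceeding a fixed threshold, cut at about 30% in these data, passing the limit was not always enough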
Tb MetRS inh: Trypanosoma brucei MetRS inhibition. inhibition, % at 11.9 µM. purified T. brucei MetRS, ATP depletion, Kinase-Glo luminescence. AID 624268. hit rate 0.4% among 360,000;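 active means inhibition above a per-plate cutoff of the control wells' mean inhibition plus 3 SD, cut at about 5.5% in these data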;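 further: 0% = DMSO wells median and 100% = median of wells with control inhibitor compound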
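technique = Kinase-Glo luminescence, ATP depletion format | system = purified MetRS (methionyl-tRNA synthetase) enzyme from Trypanosoma brucei | timing = 15 min preincubation, 2 h reaction, all 25 °C | evaluation = percent inhibition versus plate control medians | dosing = single dose, 11.9 µM final nominal, 0.9% final DMSO | also added = substrates ATP, L-methionine and bulk Escherichia coli tRNA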
NPR1 activator: GC-A (human) enzyme activation; HEK293 GC-A cells, cGMP TR-FRET, EC30 ANP; 0% at EC30 ANP, 100% saturating ANP; AID 1671463; activation, % at 10 µM; P16066; hit rate 0.14% among 370,000; in the data active means activation above about 40%
A1 inh: inhibitors of the anti-apoptotic protein A1, read as caspase activation | MEF A1-2A-BIM cells, Caspase-Glo 3/7 luminescence, 3 h; percent of clofoctol response, vehicle zero | caspase activation, % (concentration not given with the values) | hit rate 0.066% among 330,000;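 active means over half of replicate activation scores above 10%, or exactly half above 10 with the replicate mean above 10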
MT1-MMP act inh: inhibitors of human MT1-MMP activation | AID 651647 | GFP/RFP ratio change, % at 20 µM | P50281 | HT1080 RFP-PRO-GFP cells, GFP/RFP ratio fluorescence, overnight; percent of plate control window, DMSO zero | hit rate 0.061% among 360,000;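 active means GFP/RFP ratio change of at least 30% with cell ATP level not reduced by more than half and red fluorescence within 50% of control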
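Material – HT1080 RFP-PRO-GFP cells · Control set – DMSO wells and RFP-L50D-GFP cells · Incubation – overnight cell settling, then overnight compound exposure, 37 °C, 5% CO2 · Compound dosing – single-point 20 µM compound, 1% DMSO · Read-out – GFP/RFP fluorescence ratio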
NPR2 activator: GC-B (human) receptor activation | HEK293-GC-B cells, CNP EC30, cGMP TR-FRET; 0% at EC30 CNP, 100% saturating CNP | activation, % at 10 µM | P20594 | hit rate 0.11% among 370,000;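 active means activation at 10 µM reaching about 35% in either raw or pattern-adjusted values, limit read from the data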
Target sequence (P20594 whole entry, looked up): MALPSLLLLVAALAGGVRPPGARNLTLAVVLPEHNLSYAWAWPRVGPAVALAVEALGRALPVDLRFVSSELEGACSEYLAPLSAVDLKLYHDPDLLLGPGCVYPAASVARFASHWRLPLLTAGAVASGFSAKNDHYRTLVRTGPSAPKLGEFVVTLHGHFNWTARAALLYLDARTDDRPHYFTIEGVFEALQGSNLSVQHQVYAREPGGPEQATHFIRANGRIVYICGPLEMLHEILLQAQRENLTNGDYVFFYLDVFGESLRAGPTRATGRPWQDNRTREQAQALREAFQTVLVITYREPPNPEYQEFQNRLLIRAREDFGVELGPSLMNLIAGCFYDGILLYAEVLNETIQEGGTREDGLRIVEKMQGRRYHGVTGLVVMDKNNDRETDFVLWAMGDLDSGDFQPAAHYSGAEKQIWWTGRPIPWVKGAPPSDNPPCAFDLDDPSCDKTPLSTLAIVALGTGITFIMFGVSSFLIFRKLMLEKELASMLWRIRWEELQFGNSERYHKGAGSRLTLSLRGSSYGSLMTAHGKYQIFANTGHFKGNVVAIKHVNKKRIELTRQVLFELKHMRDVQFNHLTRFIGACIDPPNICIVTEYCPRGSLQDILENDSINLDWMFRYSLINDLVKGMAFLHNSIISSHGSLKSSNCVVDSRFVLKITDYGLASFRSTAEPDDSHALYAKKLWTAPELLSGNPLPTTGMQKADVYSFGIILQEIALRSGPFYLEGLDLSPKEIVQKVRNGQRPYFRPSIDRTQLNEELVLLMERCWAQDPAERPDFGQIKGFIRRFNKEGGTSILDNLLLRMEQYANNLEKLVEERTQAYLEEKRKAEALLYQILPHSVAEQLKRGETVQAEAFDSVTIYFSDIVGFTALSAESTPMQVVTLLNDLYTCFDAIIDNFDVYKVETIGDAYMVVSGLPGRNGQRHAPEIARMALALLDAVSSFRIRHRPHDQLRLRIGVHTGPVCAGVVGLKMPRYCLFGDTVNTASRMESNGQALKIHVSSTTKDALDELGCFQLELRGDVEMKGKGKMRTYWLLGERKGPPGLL
TbMetRS confirm: confirmation of Trypanosoma brucei MetRS inhibitors. inhibition, % at 11.9 µM. hit rate 93% among 1,400. AID 624412. T. brucei MetRS enzyme, luminescence (ATP depletion). shares compounds with Tb MetRS inh; in the data active means inhibition above about 7%
Jurkat cytotox: Jurkat T cell cytotoxicity for MetRS hits; Jurkat cells viability, ATP luminescence; inhibition, % at 8.3 µM; AID 624413; hit rate 12% among 1,400; shares compounds with Tb MetRS inh; in the data active means inhibition above about 15%;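 further: 0% = vehicle and 100% = reference inhibitor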
TbMetRS FP orth: orthogonal test for Trypanosoma brucei MetRS inhibitors | shares compounds with Tb MetRS inh | purified T. brucei MetRS, fluorescence polarization | inhibition, % at 11.9 µM | hit rate 44% among 1,400 | AID 651607; in the data active means inhibition above about 17%;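 further: 0% = vehicle wells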
MT1-MMP act val: MT1-MMP (human) activation inhibition, single-concentration validation. shares compounds with MT1-MMP act inh. HT1080 RFP-PRO-GFP cells, GFP and RFP fluorescence ratio, overnight. inhibition, % at 20 µM. hit rate 10% among 200. AID 652235;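 active means inhibition of at least 50% in the primary cell screen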
The depositor's hits bear a star. A selection: hits, their analogues and other compounds. The true share with any hit is near 1.1%.

Results for O=c1[nH]c(=S)n(C2CC2)c(O)c1/C=N/Nc1ccccc1 ?
SKN-1 block: -1; Tb MetRS inh: 0; NPR1 activator: 0; A1 inh: 1; MT1-MMP act inh: 61*; NPR2 activator: -1; MT1-MMP act val: 4

What do the screens show for `CCOC(=O)c1c(C)n(COCCO)c2ccc(O)cc12`?
SKN-1 block: -7; Tb MetRS inh: -1; NPR1 activator: 0; A1 inh: 0; MT1-MMP act inh: 1; NPR2 activator: 6

How did CCC(C)NC(=O)c1c(N)n(CCCOC)c2nc3ccccc3nc12 (stereo not drawn) do in these assays?
SKN-1 block: 17; Tb MetRS inh: 5.7*; NPR1 activator: 3; A1 inh: -2; MT1-MMP act inh: -19; NPR2 activator: 2; TbMetRS confirm: 5; Jurkat cytotox: 4; TbMetRS FP orth: 0

What do the screens show for `Cc1ccc2nc(-c3ccc(CN4CCC(n5c(=O)[nH]c6cc(Cl)ccc65)CC4)cc3)c(-c3ccccc3)nc2c1`?
NPR1 activator: -3; NPR2 activator: 1

Results for COCCCn1c(N)c(C(=O)Nc2ccccc2)c2nc3ccccc3nc21 ?
SKN-1 block: -3; Tb MetRS inh: 2; NPR1 activator: 8; A1 inh: 0; MT1-MMP act inh: -5; NPR2 activator: -9

What do the screens show for `CCCCn1c(NS(=O)(=O)c2ccccc2)c(C(=O)OCC)c2nc3ccccc3nc21`?
SKN-1 block: -1; Tb MetRS inh: 13*; NPR1 activator: 3; A1 inh: 0; MT1-MMP act inh: -2; NPR2 activator: 0; TbMetRS confirm: 4; Jurkat cytotox: 10; TbMetRS FP orth: -1

What do the screens show for `CCC(C)NC(=O)c1c(N)n(Cc2ccc3c(c2)OCO3)c2nc3ccccc3nc12` (stereo not drawn)?
SKN-1 block: 20; Tb MetRS inh: 6.3*; NPR1 activator: 6; A1 inh: 0; MT1-MMP act inh: -25; NPR2 activator: 22; TbMetRS confirm: 4; Jurkat cytotox: 0; TbMetRS FP orth: 5

How did Cn1cccc1/C=C1/C(=O)NC(=S)N(Cc2ccc(F)cc2)C1=O do in these assays?
SKN-1 block: -1; Tb MetRS inh: 0; NPR1 activator: -47; A1 inh: 1; MT1-MMP act inh: 39*; NPR2 activator: -4; MT1-MMP act val: 35

How did CC1(C)C2([N+](=O)[O-])CN3CN(C2)CC1([N+](=O)[O-])C3 do in these assays?
SKN-1 block: 10; Tb MetRS inh: -1; NPR1 activator: 0; A1 inh: 1; MT1-MMP act inh: 3; NPR2 activator: 0

Results for O=c1[nH]c(=S)n(C2CC2)c(O)c1/C=N/Nc1cccc2ccccc12 ?
SKN-1 block: 10; Tb MetRS inh: 1; NPR1 activator: -6; A1 inh: 1; MT1-MMP act inh: 2; NPR2 activator: -10

Results for C[C@H]1CN([C@@H](C)CO)C(=O)CCCn2cc(nn2)CO[C@@H]1CN(C)C(=O)Oc1cccc2ccccc12 ?
NPR1 activator: 3; NPR2 activator: 4

How did COC(=O)C1=C(c2ccc(OC)c(OC)c2)C[C@@H]2CC[C@H]1N2C(=O)N1CCCC1 do in these assays?
SKN-1 block: 24; Tb MetRS inh: 0; NPR1 activator: 4; A1 inh: -1; MT1-MMP act inh: 34*; NPR2 activator: 0; MT1-MMP act val: 3

How did c1ccc(Cn2nnnc2C2CN=C(c3ccccc3)c3ccccc3N2)cc1 (stereo not drawn) do in these assays?
NPR1 activator: -16; NPR2 activator: -23

Results for NNC(=O)CN1C(=O)CN=C(c2ccccc2)c2cc(Br)ccc21 ?
SKN-1 block: -7; Tb MetRS inh: 22*; NPR1 activator: 2; A1 inh: 1; MT1-MMP act inh: -3; NPR2 activator: 3; TbMetRS confirm: 3; Jurkat cytotox: 1; TbMetRS FP orth: 6

What do the screens show for `C=COCCn1c(C)c(C(C)=O)c2cc(O)ccc21`?
SKN-1 block: 7; Tb MetRS inh: 1; NPR1 activator: 25; A1 inh: 0; MT1-MMP act inh: -13; NPR2 activator: -2

How did Cn1ncnc2c(=O)n(C)c(=O)nc1-2 do in these assays?
SKN-1 block: -2; Tb MetRS inh: 40*; A1 inh: -4; MT1-MMP act inh: -27; TbMetRS confirm: 21*; Jurkat cytotox: 87*; TbMetRS FP orth: 5
